Experiments:
[1] = Solubility observations; assay type: physicochemical
[2] = molecular target: T1, human Ero1α (Homo sapiens, UniProt Q96HE7, C104A/C131A/C166A); test: Amplex Red/Ero1α catalytic assay; assay type: biochemical
T1 sequence (Q96HE7 22-468 C104A/C131A/C166A): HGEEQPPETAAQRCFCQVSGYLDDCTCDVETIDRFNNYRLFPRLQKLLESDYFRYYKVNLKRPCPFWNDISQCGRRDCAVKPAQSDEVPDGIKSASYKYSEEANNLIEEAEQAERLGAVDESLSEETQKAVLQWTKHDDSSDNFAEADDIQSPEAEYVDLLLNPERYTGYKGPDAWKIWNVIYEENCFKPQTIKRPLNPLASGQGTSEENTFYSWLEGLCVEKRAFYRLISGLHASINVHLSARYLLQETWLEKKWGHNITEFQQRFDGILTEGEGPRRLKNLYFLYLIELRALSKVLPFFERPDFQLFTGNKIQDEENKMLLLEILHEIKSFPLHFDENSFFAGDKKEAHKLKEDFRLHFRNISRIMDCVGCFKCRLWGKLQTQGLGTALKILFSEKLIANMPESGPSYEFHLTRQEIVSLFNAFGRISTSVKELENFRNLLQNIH
How it was run: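 Hyperactive His-tagged human Ero1α (residues 22–468) expressed in E. coli BL21(DE3)RIL, Ni-NTA purified, oxidised with ferricyanide, monomeric gel-filtration fraction; 0.0625 mg/mL enzyme with HRP, 25 μM Amplex Red, human PDI (18–479) substrate 0.250–0.008 mg/mL, test compound 200–0.01 μM, 50 mM sodium phosphate pH 7.4; 30 min, 37 °C; fluorescence Ex 530/Em 590; two experiments in triplicate.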

[3] = test system: Ero1L; details: cited from earlier work
[4] = test system: normal PBMCs; test: Cell death in normal PBMCs; assay type: cell-based; details: data not shown
[5] = test system: U266 cells; test: Annexin V/propidium iodide double-staining assay; assay type: cell-based; details: 25 μM, 18 h
How it was run: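 U266 cells exposed to DMSO vehicle or 25 μM test compound for 18 h, then washed in ice-cold PBS and stained with Annexin V-FITC/PI in binding buffer for 15 min at 37 °C in the dark. Flow cytometry counted at least 10,000 cells per sample. Means ± SD from three independent experiments.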

[6] = test system: U266 cells; test: Western blot analysis of ER stress markers; assay type: cell-based; details: U266, 2, 4 and 8 h
How it was run: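 U266 lysates taken after 2, 4 and 8 h with DMSO or test compound, run on 8–10% SDS-PAGE and transferred to PVDF. Membranes blocked 1 h at room temperature in 5% milk/TBST, probed overnight at 4 °C for p-eIF2α, ATF4, ATF6 and β-actin, then HRP secondary for 1 h. Chemiluminescent detection; n=3 independent assays.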

In the case of `[N-]=[N+]=Nc1ccc(-c2ccc(/C=C3/C(=O)N(c4ccc(Cl)c(C(=O)O)c4)N=C3C(F)(F)F)o2)cc1` [PB-11, (E)-5-(4-((5-(4-azidophenyl)furan-2-yl)methylene)-5-oxo-3-(trifluoromethyl)-4,5-dihydro-1H-pyrazol-1-yl)-2-chlorobenzoic acid], the “Solubility in physiological buffers” value ([1]; e.g. PBS pH 7.4) is reported as “less soluble”.
For `CC1=NN(c2ccc(C)cc2)C(=O)/C1=C/c1ccc(-c2ccc(C(=O)O)cc2)o1` [AN968], the “Activity against Ero1L (derivative screen, Supplementary Fig. 2)” value [2] was “marginally active”.
For `O=C(O)c1cc(N2N=C(C(F)(F)F)/C(=C/c3ccc(-c4ccccc4)o3)C2=O)ccc1Cl` [EN460], the Solubility [1] is given as “poor solubility”, the “Reachable concentration in vitro” value ([1]; limited by poor solubility) is given as no more than 200 µM and the “Inhibition of the Ero1L enzyme” value [3] is given as “low micromolar range”. For the same compound, the “Cell death in normal PBMCs” value [4] was “sufficient to induce cell death”, the “Mode of Ero1L inhibition” value ([2]; increasing substrate PDI with different EN460 concentrations) was “competitive” and the Km ([2]; substrate PDI, with EN460) was “increased”. For the same compound, the Vmax ([2]; substrate PDI, with EN460) was “largely stated the same”, the “Apoptosis (Annexin V positive cells)” value [5] was “induces apoptosis” and the ATF4 level [6] was “modest increase”. The “full length ATF6 level” value [6] was “reduced levels” and the p-eIF2α level [6] was “robust increase”.
For `CC1=NN(c2ccccc2)C(=O)/C1=C/c1ccc(-c2cccc(Br)c2)o1` [AK968], the “Activity against Ero1L (derivative screen, Supplementary Fig. 2)” value [2] was “inactive”.
For `[N-]=[N+]=Nc1cccc(-c2ccc(/C=C3/C(=O)N(c4ccc(Cl)c(C(=O)O)c4)N=C3C(F)(F)F)o2)c1` [PB-10, (E)-5-(4-((5-(3-azidophenyl)furan-2-yl)methylene)-5-oxo-3-(trifluoromethyl)-4,5-dihydro-1H-pyrazol-1-yl)-2-chlorobenzoic acid], the Solubility [1] was “comparable in solubility to EN460”.

From paper PMC6554731 (Bioorganic & medicinal chemistry, 2019)
